# Assay results of several laboratories.
# Lines come from different studies, so protocols differ.
# Read-out: cell growth or viability
SMILES,cell line,technique,time,IC50
CC[C@@H](C)[C@H](N)C(=O)N1Cc2ccccc2C1,HEL,ATP luminescence,48 h,> 60000 nM
CS(=O)(=O)c1nc(N)n(-c2ccc(C(=O)O)cc2)n1,RPE-1,MTT,,34200 nM
NCCOc1cc(NC(=O)c2cccc(C(=O)Nc3cc(OCCN)c4ccccc4n3)n2)nc2ccccc12,U2OS,ATP luminescence,72 h,700 nM
N[C@@H](CC(=O)N1CCN(C(c2ccc(F)cc2)c2ccc(F)cc2)CC1)C(=O)N1Cc2ccccc2C1,NB-4,ATP luminescence,48 h,1330 nM
Cc1ccc(C(=O)Nc2ccc(Oc3cc4cnn(C)c4cc3-c3cn[nH]c3)c(F)c2)c(=O)n1-c1ccc(F)cc1,Hs746T,ATP luminescence,,34 nM
CCCCc1ccc2[nH]c(NC(=O)OC)nc2c1,SCC-9,CCK-8,72 h,76.9 nM
CN(C)CCCOc1cc(NC(=O)c2cccc(C(=O)Nc3cc(OCCCN(C)C)c4ccccc4n3)n2)nc2ccccc12,U2OS,ATP luminescence,72 h,2100 nM
CC(C)C[C@H](NC(=O)[C@H](Cc1ccccc1)NC(=O)c1cnccn1)B(O)O,SK-N-SH,ATP luminescence,,8 nM
CC(=O)c1ccc(O)cn1,Hepa-1c1c7,crystal violet,48 h,> 100000 nM
NCCOc1cc(NC(=O)c2cc(OCc3c[nH]nn3)cc(C(=O)Nc3cc(OCCN)c4ccccc4n3)n2)nc2ccccc12,U2OS,ATP luminescence,72 h,> 40000 nM
COc1cccc2c1C(=O)c1c(O)c3c(c(O)c1C2=O)C[C@@](O)(C(=O)CO)C[C@@H]3O[C@H]1C[C@H](N)[C@H](O)[C@H](C)O1,RPE-1,MTT,,22600 nM
C#CCOc1cc(C(=O)Nc2cc(OCCCN)c3ccccc3n2)nc(C(=O)Nc2cc(OCCCN)c3ccccc3n2)c1,U2OS,ATP luminescence,72 h,2300 nM
CSc1nc(/N=C/c2cc([N+](=O)[O-])ccc2O)n(-c2ccc(C(=O)O)cc2)n1,RPE-1,MTT,,24000 nM
C[S@@+]([O-])CCCCN=C=S,Hepa-1c1c7,,,15200 nM
O=C(Nc1cc(OCCN2CCCC2)c2ccccc2n1)c1cc(OCCN2CCCC2)cc(C(=O)Nc2cc(OCCN3CCCC3)c3ccccc3n2)n1,U2OS,ATP luminescence,72 h,2100 nM
CN1c2ccccc2C(=O)N2[C@H](C(=O)Nc3ccc(C(=O)Nc4ccccc4N)cc3)Cc3c([nH]c4ccccc34)[C@@H]12,HEL,,,660 nM
CC(=O)Oc1ccc2c(c1)C(C)=CC(C)(C)N2Cc1ccccc1,PLC5,MTT,72 h,18000 nM
O=C(O)c1ccc(-n2nc(Oc3ccccc3)nc2/N=C/c2cc([N+](=O)[O-])ccc2O)cc1,RPE-1,MTT,,26800 nM
NCCCOc1cc(NC(=O)c2cc(OCCN)cc(C(=O)Nc3cc(OCCCN)c4ccccc4n3)n2)nc2ccccc12,U2OS,ATP luminescence,72 h,14100 nM
CC(C)[C@H](N)C(=O)N1CCC[C@H]1B(O)O,NB-4,ATP luminescence,48 h,100 nM
CN(C)CCOc1cc(NC(=O)c2cc(Cl)cc(C(=O)Nc3cc(OCCN(C)C)c4ccccc4n3)n2)nc2ccccc12,U2OS,ATP luminescence,72 h,2200 nM
COc1cc(Nc2nccc(-c3cnn4nc(OC)ccc34)n2)cc(C(F)(F)F)c1,SK-N-SH,ATP luminescence,,970 nM
Cc1ccc(O)c(/C=N/c2nc(Oc3ccccc3)nn2-c2ccc(C(=O)O)cc2)c1,RPE-1,MTT,,33700 nM
Nc1ncc(-c2cnn(C3CCNCC3)c2)cc1-c1nnc(CC2CC2)o1,NB-4,trypan blue,72 h,846 nM
CSc1nc(/N=C/c2cccc(O)c2)n(-c2ccc(C(=O)O)cc2)n1,RPE-1,MTT,,34600 nM
COc1cc(-c2ncn(/C=C\C(=O)OC(C)C)n2)cc(C(F)(F)F)c1,HEL,,72 h,104 nM
Nc1nc(Oc2ccccc2)nn1-c1ccc(C(=O)O)cc1,RPE-1,MTT,,25700 nM
COc1cc(C(=O)Nc2cc(OCCN3CCCC3)c3ccccc3n2)nc(C(=O)Nc2cc(OCCN3CCCC3)c3ccccc3n2)c1,U2OS,ATP luminescence,72 h,1600 nM
COC(=O)c1ccc(-n2nc(SC)nc2N)cc1,RPE-1,MTT,,37300 nM
FC(F)(F)c1ccc(C(c2c[nH]c3ccccc23)c2c[nH]c3ccccc23)cc1,U2OS,ATP luminescence,22 h,12600 nM
